Results on 3 molecules are retold here after paper PMC7025391 (The Lancet. Oncology, 2019).

Data set [1] in a line: Pharmacokinetics: steady state Cmax of alpelisib and olaparib. The data set is classed as in vivo, human. Conditions: combination; for Effect of the other drug's dosing on Cmax: dose levels 0-3; for Steady state Cmax compared with monotherapy: day 8, 2 hours post dosing. Summed up:
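Blood sampled for alpelisib and olaparib levels on cycle 1 day 1 (time 0) and on days 8 and 15 at 0, 1, 2, 4 and 8 h after dosing both agents. Patients took oral alpelisib once daily and olaparib tablets twice daily, continuously on 28-day cycles, at alpelisib 200–300 mg with olaparib 100–200 mg.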

The subject of data set [2] is patients with recurrent EOC or BC. In words: Phase 1b 3+3 dose escalation: DLTs, MTD and RP2D. The data set is classed as in vivo, human. A digest of the protocol:
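Classic 3+3 design with continuous 28-day cycles: oral alpelisib q.d. plus olaparib tablets b.i.d. Levels were 250/100 mg, 250/200 mg, 300/200 mg and 200/200 mg. Escalation followed 0/3 or 1/6 DLTs in cycle 1, graded by CTCAE v4.03. DLTs were prespecified grade ≥3 treatment-related toxicities. Monitoring was weekly in cycles 1–2, then day 1 of each cycle. Six EOC patients were then expanded at the MTD.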

For data set [3], the system named is EOCs that are gBRCAwt but HRD positive and platinum resistant. Particulars: gBRCAwt but HRD positive and platinum resistant EOC; QUADRA study; cited from earlier work.
Data set [4] has as its system patients. Conditions: olaparib monotherapy, SOLO1 study; cited from earlier work.
Data set [5] deals with EOC patients. Particulars: cited from earlier work.

SMILES strings stand for the structures. Read-outs that look alike come from different tables or passages of the source. Some results are limits rather than exact numbers.

With `Cc1nc(NC(=O)N2CCC[C@H]2C(N)=O)sc1-c1ccnc(C(C)(C)C(F)(F)F)c1` [alpelisib], in data set [1], the “Dose proportionality of drug exposure” value is reported as “increasing proportionally with increasing dose”, the “Effect of the other drug's dosing on Cmax” value is reported as “unaffected by olaparib dosing” and the “Steady state Cmax compared with monotherapy” value is listed as “comparable to values when testing these agents as monotherapy”. In addition, the “MTD and RP2D, alpelisib dose” value in data set [2] (orally once daily, combined with olaparib 200 mg twice daily) came out at 200 mg.
In the case of `NC(=O)c1cccc2cn(-c3ccc([C@@H]4CCCNC4)cc3)nc12` [niraparib], the Response to monotherapy in data set [3] was 10%.
Take `O=C(c1cc(Cc2n[nH]c(=O)c3ccccc23)ccc1F)N1CCN(C(=O)C2CC2)CC1` [olaparib]: in data set [4], the “Fatigue, share of patients” value is listed as 63%; the “Nausea, share of patients” value was 77%; the “Vomiting, share of patients” value was 40%. Besides, in data set [5] (BRCAwt, platinum-resistant ovarian carcinomas, no ref given), the “Objective response rate expected from monotherapy” value is listed as 4–5%. Also, the ORR as monotherapy in data set [5] (gBRCAwt / BRCAwt platinum resistant patients) is reported as ~ 5%. In addition, the “Expected response rate of monotherapy” value in data set [5] (platinum resistant gBRCAmut EOC) is listed as 28%. Also, in data set [5] (platinum resistant gBRCAwt EOC), the “Expected response rate of monotherapy” value is ~ 5%. In addition, the “Expected response rate of monotherapy” value in data set [5] (platinum sensitive gBRCAmut EOC) was at least 60%. Moreover, the “Expected response rate of monotherapy” value in data set [5] (platinum sensitive gBRCAwt EOC) is given as 50%. Besides, in data set [1], the “Dose proportionality of drug exposure” value is “increasing proportionally with increasing dose”, the “Effect of the other drug's dosing on Cmax” value was “unaffected by alpelisib dosing” and the “Steady state Cmax compared with monotherapy” value is “comparable to values when testing these agents as monotherapy”. Moreover, the “MTD and RP2D, olaparib dose” value in data set [2] (orally twice daily (tablet), combined with alpelisib 200 mg once daily) is reported as 200 mg.
